In ChEMBL document CHEMBL1764980, “Synthesis and biological evaluation of orally active prodrugs of indomethacin” (J Med Chem, 2011):

How the values were obtained:
[1] = Aqueous solubility of the compound in 0.2 M hydrochloric acid buffer at pH 1 after 4 hrs by HPLC analysis; format: physicochemical
In short: (§1)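 5 mg compound in 10 mL buffer, shaken at 400 rpm for 4 h at 40 °C. Then passed through a 0.20 μm membrane filter. Filtrate quantified by HPLC at 254 nm for both solubility and hydrolysis to parent. Detection limits estimated by HPLC.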

[2] = Chemical stability of the compound at 0.1 M citric acid buffer assessed as hydrolysis to parent compound at pH 3 after 4 hrs by HPLC analysis; format: physicochemical; conditions: pH 3, 4 h; in short: as §1
[3] = Aqueous solubility of the compound in 0.1 M boric acid buffer at pH 9 after 4 hrs by HPLC analysis; format: physicochemical; in short: as §1
Rattus norvegicus [4] = experiment: Gastrointestinal toxicity in Wistar rat assessed as ulcerogenic index at 100 mg/kg, po administered as single dose; format: organism-based; parameters: dose 100 mg/kg, route oral; conditions: in vivo
In short: (§2)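 Male Wistar rats (150-200 g), n = 6 per group, fasted 18 h with water available. Single oral dose of 100 mg/kg. Killed under ether 6 h after dosing; stomach opened along the greater curvature, washed and examined. Lesion lengths measured by Vernier caliper and graded I (<1 mm), II (1-3 mm) or III (>3 mm). UI = 1×(I) + 2×(II) + 3×(III), averaged over six animals.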

[5] = Metabolic stability in rat plasma assessed as compound remaining at 5 mM after 60 mins by HPLC analysis; format: ADME, cell-free; conditions: read-out: Stability
[6] = Chemical stability of the compound at 0.1 M boric acid buffer assessed as hydrolysis to parent compound at pH 9 after 4 hrs by HPLC analysis; format: physicochemical; conditions: pH 9, 4 h; in short: as §1
Rattus norvegicus [7] = experiment: Antiinflammatory activity in Wistar rat assessed as inhibition of carrageenan-induced paw edema at 100 mg/kg, po administered 1 hr before carrageenan challenge measured after 3 hrs by plethysmograph relative to control; format: functional
In short: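 Male Wistar rats (150-200 g). Carrageenan 1% (0.1 mL) injected subplantar into left paw under light ether anaesthesia; test compound 100 mg/kg po given 1 h before. Paw volume read by plethysmograph 3 h after carrageenan. % inhibition = (carrageenan − test)/(carrageenan − normal) × 100. Groups: normal control, carrageenan, carrageenan plus treatment.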

[8] = Metabolic stability in rat liver microsomes assessed as compound remaining at 5 mM after 30 mins by HPLC analysis; format: ADME, Microsome; conditions: read-out: Stability
[9] = Metabolic stability in rat liver microsomes assessed as compound remaining at 5 mM after 60 mins by HPLC analysis; format: ADME, Microsome; conditions: read-out: Stability
[10] = Aqueous solubility of the compound in 0.1 M citric acid buffer at pH 3 after 4 hrs by HPLC analysis; format: physicochemical; in short: as §1
[11] = Chemical stability of the compound at 0.2 M phosphate buffer assessed as hydrolysis to parent compound at pH 7.4 after 4 hrs by HPLC analysis; format: physicochemical; conditions: pH 7.4, 4 h; in short: as §1
[12] = Aqueous solubility of the compound in 0.1 M phosphate buffer at pH 5.2 after 4 hrs by HPLC analysis; format: physicochemical; in short: as §1
[13] = Partition coefficient, log P of the compound in n-octanol-phosphate buffer at pH 7.4 by HPLC analysis; format: physicochemical
In short: (§3)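 Shake-flask method at 25 °C. 1-octanol and aqueous buffer (0.2 M phosphate pH 7.4 or 0.1 M citric acid pH 3.0) pre-saturated with each other for 24 h. Compound shaken in 5 mL each phase for 60 min at 400 rpm, then centrifuged at 3500 rpm for 5 min. Both phases quantified by HPLC at 254 nm. log P = log(octanol/water concentration). Run in triplicate.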

[14] = Chemical stability of the compound at 0.2 M hydrochloric acid buffer assessed as hydrolysis to parent compound at pH 1 after 4 hrs by HPLC analysis; format: physicochemical; conditions: pH 1, 4 h; in short: as §1
[15] = Chemical stability of the compound at 0.1 M phosphate buffer assessed as hydrolysis to parent compound at pH 5.2 after 4 hrs by HPLC analysis; format: physicochemical; conditions: pH 5.2, 4 h; in short: as §1
Rattus norvegicus [16] = experiment: Gastrointestinal toxicity in Wistar rat assessed as appearance ulcer area of <1 mm diameter at 100 mg/kg, po administered as single dose after 6 hrs by Vernier caliper; format: organism-based; parameters: dose 100 mg/kg, route oral; conditions: in vivo; in short: as §2
[17] = Partition coefficient, log P of the compound in 1-octanol-citric acid buffer at pH 3 by HPLC analysis; format: physicochemical; in short: as §3
[18] = Aqueous solubility of the compound in 0.2 M phosphate buffer at pH 7.4 after 4 hrs by HPLC analysis; format: physicochemical; in short: as §1
Rattus norvegicus [19] = experiment: Gastrointestinal toxicity in Wistar rat assessed as appearance ulcer area of >3 mm diameter at 100 mg/kg, po administered as single dose after 6 hrs by Vernier caliper; format: organism-based; parameters: dose 100 mg/kg, route oral; conditions: in vivo; in short: as §2
Rattus norvegicus [20] = experiment: Gastrointestinal toxicity in Wistar rat assessed as appearance ulcer area of 1 to 3 mm diameter at 100 mg/kg, po administered as single dose after 6 hrs by Vernier caliper; format: organism-based; parameters: dose 100 mg/kg, route oral; conditions: in vivo; in short: as §2

Row | solubility at 4 h [1] [µg/mL] | Stability [2] [µg/mL] | solubility at 4 h [3] [µg/mL] | remaining at 1 h [5] [%] | Stability [6] [µg/mL] | remaining at 0.5 h [8] [%] | remaining at 1 h [9] [%] | solubility at 4 h [10] [µg/mL] | Stability [11] [µg/mL] | solubility at 4 h [12] [µg/mL] | logD [13] | Stability [14] [µg/mL] | Stability [15] [µg/mL] | logD [17] | solubility at 4 h [18] [µg/mL] | SMILES | UI (Rattus norvegicus [4]) | inhibition in vivo at 100 mg/kg (Rattus norvegicus [7]) [%] | Activity (Rattus norvegicus [16]) [%] | Activity (Rattus norvegicus [19]) [%] | Activity (Rattus norvegicus [20]) [%]
1 | < 0.084 | 0.0075 | < 0.084 | 0 | 2.187 | 0 | 0 | < 0.084 | 0.294 | < 0.084 | 4.7 | 0.021 | 0.1525 | 4.6 | < 0.084 | COc1ccc2c(c1)c(CC(=O)OCOC(=O)C(C)(C)C)c(C)n2C(=O)c1ccc(Cl)cc1 | 19 | 48.4 | 100 |  | 
2 | < 0.119 | 0.00539 | < 0.119 |  | 0.2461 |  |  | < 0.119 | 0.01332 | < 0.119 | 5 | 0.01 | 0.01379 | 5.1 | < 0.119 | COc1ccc2c(c1)c(CC(=O)OCOC(=O)OC(C)C)c(C)n2C(=O)c1ccc(Cl)cc1 | 62 | 45.2 | 86.3 | 7.8 | 5.9
3 | < 0.111 | 0.0092 | < 0.111 | 0 | 0.369 | 1.14 | 0 | < 0.111 | 0.0093 | < 0.111 | 3.5 | 0.0103 | 0.0197 | 4.2 | < 0.111 | COc1ccc2c(c1)c(CC(=O)OCCOC(C)=O)c(C)n2C(=O)c1ccc(Cl)cc1 | 0 | 44.4 |  |  | 
4 | < 0.0638 | 0.0134 | < 0.0638 |  | 0.5106 |  |  | < 0.0638 | 0.0101 | < 0.0638 | 2.9 | 0.0191 | 0.0244 | 4.5 | < 0.0638 | COc1ccc2c(c1)c(CC(=O)OCc1oc(=O)oc1C)c(C)n2C(=O)c1ccc(Cl)cc1 | 0 | 12.1 |  |  | 
5 |  |  |  | 97.1 |  | 90.3 | 80.2 |  |  |  |  |  |  | 4.2 |  | COc1ccc2c(c1)c(CC(=O)O)c(C)n2C(=O)c1ccc(Cl)cc1 [INDOMETHACIN] | 47 | 48.4 | 90.2 | 4.9 | 4.9
